Screening results as filed in PubChem BioAssay.
The list is not random: actives were taken first. Their share in the collection is about 3.1%.
KCNK3 inh = human KCNK3 channel inhibition, primary screen; O14649; CHO-KCNK3 thallium flux, FluxOR fluorescence; stronger effect = lower value; B-score at 10 µM; actives 0.84% (n = 340,000);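 active = B-score under library mean minus 4 SD, starting fluorescence ratio at most library mean plus 5 SD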;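 note: more negative B-score means stronger inhibition of thallium flux through KCNK3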
hERG rescue = compounds protecting human hERG from proarrhythmic drug block; Q12809; CHO-hERG, FluxOR thallium flux, dofetilide IC70 present; activation (rescue from dofetilide block), less the hit threshold, % at 10 µM; actives 0.51% (n = 310,000);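 active = activation above the mean of controls blocked by dofetilide plus 5 SD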;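 note: thallium influx through hERG after potassium depolarization seen as dye fluorescence rise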
KCNQ1 inh = human KCNQ1 channel inhibition | P51787 | CHO-K1 KCNQ1, FluxOR thallium flux fluorescence; stronger effect = higher value | B-score at 10 µM | actives 1.3% (n = 310,000);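 active = compounds whose thallium flux B-score, printed positive for inhibition, exceeds three library SD while starting fluorescence stays within three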;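 note: channel opened by potassium depolarization with thallium stimulus after 20 min compound exposure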
Target sequence (P51787 whole entry, looked up): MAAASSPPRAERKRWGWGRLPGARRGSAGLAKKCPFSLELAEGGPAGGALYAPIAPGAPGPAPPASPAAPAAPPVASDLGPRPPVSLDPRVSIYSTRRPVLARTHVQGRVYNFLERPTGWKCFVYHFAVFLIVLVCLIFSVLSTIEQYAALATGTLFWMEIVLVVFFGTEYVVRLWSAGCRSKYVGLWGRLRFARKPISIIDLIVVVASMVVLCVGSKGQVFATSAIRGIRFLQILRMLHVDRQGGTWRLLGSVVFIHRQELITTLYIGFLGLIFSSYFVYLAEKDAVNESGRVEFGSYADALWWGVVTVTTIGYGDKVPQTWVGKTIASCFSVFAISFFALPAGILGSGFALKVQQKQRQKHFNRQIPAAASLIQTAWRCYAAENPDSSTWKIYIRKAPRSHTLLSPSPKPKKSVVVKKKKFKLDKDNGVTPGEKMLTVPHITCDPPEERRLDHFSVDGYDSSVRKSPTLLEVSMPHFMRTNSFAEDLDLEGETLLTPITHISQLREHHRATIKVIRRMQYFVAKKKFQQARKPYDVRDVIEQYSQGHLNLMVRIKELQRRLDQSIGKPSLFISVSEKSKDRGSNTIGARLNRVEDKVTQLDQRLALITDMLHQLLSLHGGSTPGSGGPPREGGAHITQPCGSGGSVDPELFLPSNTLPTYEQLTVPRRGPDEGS
KCNQ1 act = potentiates or activates the human KCNQ1 potassium channel; P51787; CHO-K1 KCNQ1, thallium flux FluxOR fluorescence; stronger effect = higher value; B-score at 10 µM; actives 0.35% (n = 310,000);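 active = fluorescence ratio B-score, a plate-corrected score, at least three library SD, with initial intensity B-score within 5 SD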
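Material: CHO-K1 cells stably expressing KCNQ1. Medium: assay buffer for compound exposure, DMSO matched across wells. Reagent: K+/Tl+ depolarizing stimulus. Compound dosing: single-concentration screen. Times: 37 °C overnight plating, 90-min dark dye load, 20-min compound pretreatment. Technique: FluxOR Tl+ flux fluorescence.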
KCNK9 block = blocks the human KCNK9 two-pore domain potassium channel. Q9NPC2. HEK293 KCNK9, FluxOR thallium flux fluorescence; stronger effect = lower value. B-score at 10 µM. actives 1.2% (n = 310,000);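 active = ratio B-score over 3 SD below the library mean, with starting fluorescence within 5 SD of its mean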;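 note: negative B-score means less thallium flux so channel inhibition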
Numbers stand for hits; – = inactive; · = no result given.

SMILES | KCNK3 inh | hERG rescue | KCNQ1 inh | KCNQ1 act | KCNK9 block
Cc1ccc(S(=O)(=O)N2CCN(C(=O)COC(=O)CCOc3ccc(C(C)(C)C)cc3)CC2)cc1 | – | – | 6 | – | –
Cc1ccc(N2CC(C(=O)Nc3nnc(SCCN4CCOCC4)s3)CC2=O)cc1 (configuration not stated) | – | – | – | – | –
O=C(Nc1nnc(-c2ccccc2)o1)c1ccc(Cl)cc1 | – | – | – | 11 | –
COc1ccc2[nH]c(=O)c(CN(CCc3ccccc3)C(C)=O)cc2c1 | – | – | – | – | –
CCCC(=O)Nc1ccc(Cl)c(-c2nc3ncccc3o2)c1 | – | – | – | – | -8
COC(=O)c1cc2c(-c3ccccc3)cc3ccccn3c-2c1C(=O)OC | -8.9 | – | – | – | –
Cc1ccccc1NCC(=O)N/N=C/c1c(C)c(C(=O)c2ccc(Cl)cc2)n2ccccc12 | – | – | 7 | – | –
N#C/C(=C\c1ccc(C#N)cc1)C(=O)N1CCCC1 | – | – | 6 | – | –
CCOC(=O)/C(C#N)=C\C=C1C=CN(C)C=C1 | – | – | 8 | – | –
COc1ccc(-n2c(C)nc3c(cnn3-c3ccc(Cl)cc3)c2=O)cc1 | – | 6.8 | – | – | –
COc1ccccc1NC(=O)Cc1cccc2ccccc12 | – | – | – | – | –
COc1ccc(/C=N/NC(=O)c2cccnc2)cc1CN1CCN(c2ccc(F)cc2)CC1 | – | – | – | – | –
O=c1c2ccccc2nc(-c2ccccc2Cl)n1O | – | – | – | – | –
CN(C)c1ccc(C(C(=O)NCc2ccccc2)N(Cc2ccco2)C(=O)c2snc(C(N)=O)c2N)cc1 (configuration not stated) | – | – | – | – | –
O=C(OC1CCS(=O)(=O)c2sccc21)c1ccccc1 (configuration not stated) | – | – | – | – | –
O=C1C(=C(I)I)c2ccccc2-c2ccccc21 | -9.4 | · | · | · | ·
COc1ccc(OC)c(S(=O)(=O)Nc2cc3c(cc2N2CCCC2)n(C)c(=O)c(=O)n3C)c1 | – | – | – | – | –
CCOC(=O)C1=C(COC(=O)c2ccc3ccccc3c2O)NC(=O)NC1C (configuration not stated) | – | · | · | · | ·
COc1ccc(CNC(=O)[C@H](C)NC(=O)C2CCN(C(=O)[C@@H](N)CCSC)CC2)cc1 | – | – | – | – | –
COC(=O)c1cc2sccc2n1Cc1ccc(C)cc1 | – | – | – | – | -7.96
CC(C)COC(=O)N1CCN(S(=O)(=O)c2ccc3c(c2)CCC3)CC1 | – | · | · | · | ·
CCOc1ccc(OCC)c(NC(=O)CN2CCN(c3cc(C)ccc3C)CC2)c1 | – | – | 6 | – | –
COc1cc(C(=O)OCC(=O)c2cc(C)n(CC3CCCO3)c2C)ccc1OCC(=O)N1CCOCC1 (configuration not stated) | – | – | – | – | –
O=c1cc(-c2ccccc2Cl)oc2c([N+](=O)[O-])c(O)cc(O)c12 | – | – | 8 | – | –
Clc1ccc(-c2cc(CSc3ccccc3)on2)cc1 | – | – | – | – | –
SMILES | KCNK3 inh | hERG rescue | KCNQ1 inh | KCNQ1 act | KCNK9 block
CC(C)(C)OC(=O)N1CCC(C(=O)Nc2ccc3c(c2)CCC3)CC1 | – | · | · | · | ·
CC(C)n1cnnc1SCC(=O)NNC(=O)COc1ccc(Cl)cc1 | – | – | – | – | –
O=C(Nc1ccc2ccccc2c1)c1cn(-c2ccccc2)nc1-c1cccs1 | – | – | – | – | –
O=c1cc(-c2c(F)c(F)c(F)c(F)c2F)oc2ccccc12 | – | 19 | – | 24 | –
COc1nc(Nc2cccc([N+](=O)[O-])c2)nc(OC)n1 | – | – | – | – | –
N#Cc1c(-c2ccc(Cl)cc2)c(-c2ccc(Cl)cc2)nn(CCOC(=O)CCC(=O)O)c1=O | – | · | · | · | ·
Cc1cccc2c(C(=O)O)c3cccc(C)c3nc12 | – | – | – | – | –
COCCCN(C(=O)c1cc2c(s1)CCCCC2)c1c(N)n(Cc2ccccc2)c(=O)[nH]c1=O | – | – | – | – | –
CSc1ccc(C(=O)C2CCCN(C(=O)CN3CCOC3=O)C2)cc1 (configuration not stated) | – | – | – | – | –
CCCN(CCC)C(=S)NC(=O)c1ccc(-c2ccccc2)cc1 | – | 19 | – | 9 | –
Cc1cc(NC(=O)COc2ccccc2C)ccc1NC(=O)c1cccs1 | – | – | – | – | –
Cc1ccc(Cl)cc1N1CCN(C(=O)c2ccc3c(c2)CCN3S(C)(=O)=O)CC1 | – | – | – | – | –
Cc1ccc2c(CN3CCC(C(N)=O)CC3)cc(=O)oc2c1C | – | – | – | – | –
Cc1nc(N2CCN(Cc3ccc4c(c3)OCO4)CC2)c2oc3ccccc3c2n1 | – | · | · | · | ·
Cc1cccc(C)c1-n1nnnc1S(=O)(=O)Cc1ccccc1Cl | -8.73 | · | · | · | ·
Cn1c(=O)c2sccc2n2c(CCCC(=O)NCCc3ccccc3)nnc12 | – | – | – | – | –
COc1ccc(NC(=O)N(C)C[C@H]2Oc3c(NC(=O)Cc4ccccc4)cccc3C(=O)N([C@H](C)CO)C[C@@H]2C)cc1 | – | · | · | · | ·
CCOC(=O)c1cc2c(ccc3ccccc32)oc1=O | – | – | – | – | –
CC(Sc1nnc2ccccn12)C(N)=O (configuration not stated) | – | 5.0 | – | – | –
N#Cc1nc(Cc2cccc3ccccc23)oc1N1CCCCC1 | – | – | 6 | – | –
Cn1c2ccccc2c(=O)c2ccc(NCCc3cccs3)cc21 | -9.11 | · | · | · | ·
Cc1oc2cc([N+](=O)[O-])c(O)c([N+](=O)[O-])c2c1C(=O)c1ccc(Cl)cc1 | – | – | 6 | – | –
Cc1ccc(C2C(/C=C3/SC(=S)NC3=O)=C(c3cccs3)Oc3ccccc32)cc1 (configuration not stated) | – | – | – | 8 | –
CCCCn1c(NC(=O)c2ccc(Br)o2)c(S(=O)(=O)c2ccccc2)c2nc3ccccc3nc21 | – | – | 12 | – | –
CCCCCCSC1=C(C#N)C(c2ccccc2)CC(=O)N1 (configuration not stated) | – | – | – | – | -7.21
SMILES | KCNK3 inh | hERG rescue | KCNQ1 inh | KCNQ1 act | KCNK9 block
C[C@H]1CN([C@@H](C)CO)C(=O)c2cccc(NC(=O)C3CC3)c2O[C@H]1CN(C)CC1CCCCC1 | – | · | · | · | ·
COc1ccc2c(c1)O[C@@H](c1cccc(C(F)(F)F)c1)[C@H](OC(=O)NCCc1ccc(OC)c(OC)c1)C2=O | · | 8.4 | – | 8 | –
C[C@H](CO)N1C[C@H](C)[C@@H](CN(C)S(=O)(=O)c2ccc(F)cc2)Oc2c(NC(=O)c3ccncc3)cccc2C1=O | – | · | · | · | ·
S=c1nc[nH]c2c1sc1nc(-c3ccccc3)c3c(c12)CCCC3 | – | 52 | – | 60 | –
CC(C)N=c1cc2n(-c3ccc(Cl)cc3)c3ccccc3nc-2cc1Nc1ccc(Cl)cc1 | – | – | 17 | – | -10
OC(CCN1CCOCC1)c1ccccc1 (configuration not stated) | – | 9.3 | – | – | –
COC(=O)c1sc(-c2ccccc2)cc1NC(=O)C1CC1 | – | – | – | – | –
